Measurements reported in ChEMBL document CHEMBL3352559, “Synthesis and pharmacological investigation of aralkyl diamine derivatives as potential triple reuptake inhibitors” (Eur J Med Chem, 2014).

Assays:
[1] = biological target: Melanocortin receptor 4 (Homo sapiens) (UniProt P32245); test: Displacement of [125I] NDP-alpha-MSH from human MC4 receptor at 10 uM relative to control
Summary of the method: (§1)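 Outsourced CNS panel of 55 receptor binding assays run by Cerep. Compound tested at 10 μM, the default primary-binding concentration, with inhibition expressed relative to control. Inhibition above 50% taken as a significant effect.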

[2] = AUC (0 to time) in Sprague-Dawley rat at 2 mg/kg, po; type: ADME, organism-based; design: dose 2 mg/kg, route oral; conditions: plasma
Summary of the method: (§2)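 Male SD rats, fasted overnight until 6 h post-dose. PO group received single 2 mg/kg with heparinized blood sampled at 5, 15, 30 min, 1, 2, 4, 8, 24 h. IV group received single 0.5 mg/kg via femoral vein with sampling at 5, 15, 30 min, 1, 2, 4 h. Plasma stored at -40 °C, quantified by LC/MS/MS; 24 rats per group.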

[3] = Oral bioavailability in Sprague-Dawley rat at 2 mg/kg; type: ADME, organism-based; conditions: in vivo
Rattus norvegicus [4] = test: Antidepressant activity in rat assessed as reduction in immobility time at 20 mg/kg, po by forced swimming test relative to control; type: functional
Summary of the method: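 Male rats dosed orally at 5, 10 or 20 mg/kg alongside vehicle and venlafaxine 30 mg/kg PO groups. 1 h post-dose, each rat placed in a glass cylinder (40 cm × 18 cm) holding 15 cm of 25 ± 1 °C water. Immobility time recorded over a 6 min trial; significant main effects followed by post hoc Fisher's test.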

[5] = Clearance in Sprague-Dawley rat at 0.5 mg/kg, iv; conditions: in vivo
[6] = biological target: D(2) dopamine receptor (Homo sapiens) (UniProt P14416); test: Displacement of [3H]N-Methylspiperone from human dopamine D2S receptor at 10 uM relative to control; summary of the method: as §1
[7] = Drug uptake in Sprague-Dawley rat plasma at 0.5 mg/kg iv after 0.08 hrs; type: ADME, organism-based; design: dose 0.5 mg/kg, route intravenous
Summary of the method: (§3)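 Male SD rats, fasted overnight until 6 h post-dose; single 0.5 mg/kg femoral-vein injection; blood drawn into heparin at 5, 15, 30 min, 1, 2 and 4 h; plasma stored at -40 °C; drug levels by LC/MS/MS; noncompartmental parameters.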

[8] = biological target: Cholecystokinin receptor type A (Homo sapiens) (UniProt P32238); test: Displacement of [125I]CCK-8s from human CCKA at 10 uM relative to control; summary of the method: as §1
Cholecystokinin receptor type A (Homo sapiens), sequence (P32238 whole entry): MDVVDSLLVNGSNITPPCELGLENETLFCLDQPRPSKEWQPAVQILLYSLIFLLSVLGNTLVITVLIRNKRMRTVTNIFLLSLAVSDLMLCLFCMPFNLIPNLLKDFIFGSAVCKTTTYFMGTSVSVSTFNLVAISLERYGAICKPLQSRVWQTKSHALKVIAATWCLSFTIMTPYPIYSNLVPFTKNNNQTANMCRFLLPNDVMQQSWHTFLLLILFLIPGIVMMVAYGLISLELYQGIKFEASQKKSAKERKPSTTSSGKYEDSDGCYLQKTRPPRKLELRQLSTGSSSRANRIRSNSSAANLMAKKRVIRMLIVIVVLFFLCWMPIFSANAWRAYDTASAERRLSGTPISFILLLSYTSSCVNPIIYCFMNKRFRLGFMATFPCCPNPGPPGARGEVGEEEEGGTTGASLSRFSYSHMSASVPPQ

[9] = Drug uptake in Sprague-Dawley rat brain at 0.5 mg/kg ip after 2 hrs
[10] = biological target: Sodium-dependent noradrenaline transporter (Homo sapiens, UniProt P23975); conditions: 10 uM
[11] = Ratio of drug level in Sprague-Dawley rat brain to plasma at 0.5 mg/kg iv after 0.50 hrs; type: ADME, organism-based; design: dose 0.5 mg/kg, route intravenous; conditions: read-out: BPR
Salmonella typhimurium [12] = test: Mutagenic activity in Salmonella typhimurium TA100 assessed as number of reversion mutation at 10 ug/plate; type: toxicity, organism-based; conditions: salmonella enterica subsp. enterica serovar typhimurium
Summary of the method: (§4)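 Ames reversion test in Salmonella typhimurium TA98 and TA100, with and without rat liver S9 metabolic activation. Compound was dissolved in DMSO and added at 3–5000 μg/plate. Each dose, vehicle and positive control was plated in triplicate, and revertant colonies were counted.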

[13] = AUC (0 to infinity) in Sprague-Dawley rat at 0.5 mg/kg, iv; type: ADME, organism-based; design: time infinity, dose 0.5 mg/kg, route intravenous; conditions: plasma; summary of the method: as §2
[14] = biological target: Nociceptin receptor (Homo sapiens) (UniProt P41146); test: Displacement of [3H] nociceptin from human ORL1 receptor at 10 uM relative to control; summary of the method: as §1
Nociceptin receptor (Homo sapiens), sequence (P41146 whole entry): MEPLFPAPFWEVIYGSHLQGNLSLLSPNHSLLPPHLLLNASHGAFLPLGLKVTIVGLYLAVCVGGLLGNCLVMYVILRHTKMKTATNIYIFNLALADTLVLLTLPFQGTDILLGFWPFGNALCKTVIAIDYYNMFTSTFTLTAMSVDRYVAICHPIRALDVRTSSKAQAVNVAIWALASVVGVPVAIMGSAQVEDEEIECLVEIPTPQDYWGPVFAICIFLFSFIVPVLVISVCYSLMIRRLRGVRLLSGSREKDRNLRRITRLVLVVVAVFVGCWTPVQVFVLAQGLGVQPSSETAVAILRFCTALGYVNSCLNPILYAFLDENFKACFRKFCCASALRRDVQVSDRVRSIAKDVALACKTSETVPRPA

Homo sapiens [15] = organism: Homo sapiens; test: Inhibition of Na+ channel (unknown origin) at 10 uM by [3H]batrachotoxinin binding assay relative to control
Summary of the method: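 Radioligand binding was run at a contract laboratory as part of a 55-target CNS receptor panel. Test concentration was 10 μM. Inhibition of specific binding was expressed relative to control, and inhibition greater than 50% was taken as significant.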

[16] = biological target: Muscarinic acetylcholine receptor M1 (Homo sapiens) (UniProt P11229); test: Displacement of [3H]pirenzepine from human muscarinic M1 receptor at 10 uM relative to control
Muscarinic acetylcholine receptor M1 (Homo sapiens), sequence (P11229 whole entry): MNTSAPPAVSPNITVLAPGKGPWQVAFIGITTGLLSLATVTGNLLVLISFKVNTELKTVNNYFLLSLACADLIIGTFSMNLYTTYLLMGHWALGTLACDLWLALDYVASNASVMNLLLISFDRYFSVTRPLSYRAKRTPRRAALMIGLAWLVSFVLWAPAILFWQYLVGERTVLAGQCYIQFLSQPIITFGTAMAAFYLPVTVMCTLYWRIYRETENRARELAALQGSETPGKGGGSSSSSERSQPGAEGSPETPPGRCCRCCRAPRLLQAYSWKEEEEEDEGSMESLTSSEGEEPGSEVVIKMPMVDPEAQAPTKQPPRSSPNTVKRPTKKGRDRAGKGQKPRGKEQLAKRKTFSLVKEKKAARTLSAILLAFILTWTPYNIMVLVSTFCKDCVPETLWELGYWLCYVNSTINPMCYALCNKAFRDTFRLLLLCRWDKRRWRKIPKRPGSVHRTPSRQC
Summary of the method: (§5)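 Outsourced CNS receptor panel (55 binding assays); compound tested at 10 μM in primary radioligand binding; specific binding inhibition expressed relative to control, with >50% inhibition taken as a significant effect.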

[17] = biological target: Muscarinic acetylcholine receptor M3 (Homo sapiens) (UniProt P20309); test: Displacement of [3H]4-DAMP from human muscarinic M3 receptor at 10 uM relative to control; summary of the method: as §1
Muscarinic acetylcholine receptor M3 (Homo sapiens), sequence (P20309 whole entry, looked up): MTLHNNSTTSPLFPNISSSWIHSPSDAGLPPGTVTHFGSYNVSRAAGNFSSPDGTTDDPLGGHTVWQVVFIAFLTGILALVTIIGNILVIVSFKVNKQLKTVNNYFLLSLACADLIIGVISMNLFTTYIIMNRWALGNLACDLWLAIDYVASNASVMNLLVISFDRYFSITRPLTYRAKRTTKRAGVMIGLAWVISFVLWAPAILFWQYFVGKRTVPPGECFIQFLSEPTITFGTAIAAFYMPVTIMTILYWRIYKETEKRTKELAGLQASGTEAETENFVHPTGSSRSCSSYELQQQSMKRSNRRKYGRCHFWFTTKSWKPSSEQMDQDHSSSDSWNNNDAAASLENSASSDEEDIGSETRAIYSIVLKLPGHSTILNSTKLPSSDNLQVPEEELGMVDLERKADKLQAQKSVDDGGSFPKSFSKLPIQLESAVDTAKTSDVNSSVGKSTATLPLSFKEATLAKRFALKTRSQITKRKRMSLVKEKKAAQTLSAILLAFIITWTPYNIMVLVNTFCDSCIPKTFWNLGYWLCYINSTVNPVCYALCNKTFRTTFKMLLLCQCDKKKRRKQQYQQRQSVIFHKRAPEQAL

[18] = biological target: 5-hydroxytryptamine receptor 1A (Homo sapiens) (UniProt P08908); test: Displacement of [3H]OHDPAT from human 5-HT1A receptor at 10 uM relative to control; summary of the method: as §1
5-hydroxytryptamine receptor 1A (Homo sapiens), sequence (P08908 whole entry): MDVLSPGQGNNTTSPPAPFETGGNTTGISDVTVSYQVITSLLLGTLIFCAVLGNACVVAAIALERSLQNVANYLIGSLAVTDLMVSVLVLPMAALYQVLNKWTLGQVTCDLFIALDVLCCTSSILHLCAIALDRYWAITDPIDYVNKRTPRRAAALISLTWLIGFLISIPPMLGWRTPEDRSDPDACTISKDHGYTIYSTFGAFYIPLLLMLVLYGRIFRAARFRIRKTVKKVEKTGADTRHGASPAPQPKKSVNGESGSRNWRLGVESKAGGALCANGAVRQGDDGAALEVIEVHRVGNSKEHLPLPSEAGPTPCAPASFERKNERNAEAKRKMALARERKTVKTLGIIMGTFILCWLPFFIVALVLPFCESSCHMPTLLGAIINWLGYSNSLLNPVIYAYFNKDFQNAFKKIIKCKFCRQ

Homo sapiens [19] = organism: Homo sapiens; test: Inhibition of GABA-gated chloride channel (unknown origin) at 10 uM by [35S]TBPS binding assay relative to control; summary of the method: as §5
[20] = Drug uptake in Sprague-Dawley rat plasma at 0.5 mg/kg iv after 1 hrs; type: ADME, organism-based; design: dose 0.5 mg/kg, route intravenous; summary of the method: as §3
[21] = biological target: B2 bradykinin receptor (Homo sapiens) (UniProt P30411); test: Displacement of [3H]bradykinin from human bradykinin B2 receptor at 10 uM relative to control; summary of the method: as §5
B2 bradykinin receptor (Homo sapiens), sequence (P30411 whole entry): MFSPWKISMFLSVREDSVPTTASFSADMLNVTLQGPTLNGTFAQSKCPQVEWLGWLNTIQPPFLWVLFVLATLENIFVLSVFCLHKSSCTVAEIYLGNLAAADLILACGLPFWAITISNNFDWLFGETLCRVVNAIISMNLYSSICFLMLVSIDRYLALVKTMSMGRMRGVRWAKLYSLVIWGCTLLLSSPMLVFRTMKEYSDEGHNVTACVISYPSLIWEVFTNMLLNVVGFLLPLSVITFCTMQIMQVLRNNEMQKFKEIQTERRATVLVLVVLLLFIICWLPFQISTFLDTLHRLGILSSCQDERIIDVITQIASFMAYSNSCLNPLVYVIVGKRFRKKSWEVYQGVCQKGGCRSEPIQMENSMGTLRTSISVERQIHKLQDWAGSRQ

Salmonella typhimurium [22] = test: Mutagenic activity in Salmonella typhimurium TA98 assessed as number of reversion mutation at 300 ug/plate; type: toxicity, organism-based; conditions: salmonella enterica subsp. enterica serovar typhimurium; summary of the method: as §4
[23] = biological target: 5-hydroxytryptamine receptor 1B (Homo sapiens) (UniProt P28222); test: Displacement of [125I]CYP from human 5-HT1B receptor at 10 uM relative to control; summary of the method: as §1
5-hydroxytryptamine receptor 1B (Homo sapiens), sequence (P28222 whole entry): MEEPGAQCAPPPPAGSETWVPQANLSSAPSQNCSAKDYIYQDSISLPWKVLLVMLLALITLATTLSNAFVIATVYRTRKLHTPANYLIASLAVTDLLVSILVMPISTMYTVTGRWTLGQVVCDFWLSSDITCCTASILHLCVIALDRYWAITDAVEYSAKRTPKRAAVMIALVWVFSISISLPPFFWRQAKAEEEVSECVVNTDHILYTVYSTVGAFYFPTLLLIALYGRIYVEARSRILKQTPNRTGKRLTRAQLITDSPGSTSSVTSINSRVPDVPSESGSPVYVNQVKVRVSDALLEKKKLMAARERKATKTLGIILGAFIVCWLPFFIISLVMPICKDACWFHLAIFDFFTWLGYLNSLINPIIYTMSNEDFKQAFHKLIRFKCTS

[24] = Mean residence time in Sprague-Dawley rat at 2 mg/kg, po; type: ADME, organism-based; design: dose 2 mg/kg, route oral; conditions: in vivo
Rattus norvegicus [25] = test: Apparent volume of distribution during terminal phase in Sprague-Dawley rat at 0.5 mg/kg, iv; type: ADME, organism-based; design: dose 0.5 mg/kg, route intravenous; conditions: in vivo; summary of the method: as §2
[26] = biological target: Histamine H2 receptor (Homo sapiens) (UniProt P25021); test: Displacement of [125I]APT from human histamine H2 receptor at 10 uM relative to control; summary of the method: as §1
Histamine H2 receptor (Homo sapiens), sequence (P25021 whole entry): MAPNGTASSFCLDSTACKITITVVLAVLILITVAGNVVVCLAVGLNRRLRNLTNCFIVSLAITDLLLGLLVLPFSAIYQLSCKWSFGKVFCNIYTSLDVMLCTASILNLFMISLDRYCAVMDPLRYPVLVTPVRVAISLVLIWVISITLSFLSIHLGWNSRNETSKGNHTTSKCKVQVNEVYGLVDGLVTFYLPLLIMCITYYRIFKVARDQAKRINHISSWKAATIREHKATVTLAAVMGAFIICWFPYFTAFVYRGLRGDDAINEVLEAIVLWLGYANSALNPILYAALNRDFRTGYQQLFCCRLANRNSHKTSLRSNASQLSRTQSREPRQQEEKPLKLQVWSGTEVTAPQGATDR

[27] = Elimination half life in Sprague-Dawley rat at 0.5 mg/kg, iv; type: ADME, organism-based; design: dose 0.5 mg/kg, route intravenous; conditions: in vivo, read-out: beta t1/2 (converted); summary of the method: as §3
Salmonella typhimurium [28] = test: Mutagenic activity in Salmonella typhimurium TA100 assessed as number of reversion mutation at 300 ug/plate; type: toxicity, organism-based; conditions: salmonella enterica subsp. enterica serovar typhimurium; summary of the method: as §4
[29] = Tmax in Sprague-Dawley rat at 2 mg/kg, po; type: ADME, organism-based; design: dose 2 mg/kg, route oral; conditions: in vivo
[30] = AUC (0 to time) in Sprague-Dawley rat at 0.5 mg/kg, iv; type: ADME, organism-based; design: dose 0.5 mg/kg, route intravenous; conditions: plasma; summary of the method: as §2
[31] = biological target: Neuromedin-K receptor (Homo sapiens) (UniProt P29371); test: Displacement of [3H]-SR142801 from human NK3 receptor at 10 uM relative to control; summary of the method: as §1
Neuromedin-K receptor (Homo sapiens), sequence (P29371 whole entry): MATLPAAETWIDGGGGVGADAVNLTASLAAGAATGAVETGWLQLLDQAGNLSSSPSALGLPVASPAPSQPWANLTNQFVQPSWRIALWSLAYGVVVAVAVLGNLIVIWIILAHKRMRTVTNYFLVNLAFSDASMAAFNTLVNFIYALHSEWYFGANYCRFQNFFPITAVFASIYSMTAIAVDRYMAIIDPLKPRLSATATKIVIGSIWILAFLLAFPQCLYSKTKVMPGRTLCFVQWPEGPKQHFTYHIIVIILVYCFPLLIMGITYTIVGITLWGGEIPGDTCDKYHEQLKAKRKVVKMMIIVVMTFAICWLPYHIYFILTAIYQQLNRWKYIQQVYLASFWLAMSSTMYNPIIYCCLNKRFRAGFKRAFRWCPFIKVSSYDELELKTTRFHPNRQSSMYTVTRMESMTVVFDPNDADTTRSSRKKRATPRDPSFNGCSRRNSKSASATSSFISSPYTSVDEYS

[32] = biological target: Substance-K receptor (Homo sapiens) (UniProt P21452); test: Displacement of [125I]NKA from human NK2 receptor at 10 uM relative to control; summary of the method: as §1
Substance-K receptor (Homo sapiens), sequence (P21452 whole entry): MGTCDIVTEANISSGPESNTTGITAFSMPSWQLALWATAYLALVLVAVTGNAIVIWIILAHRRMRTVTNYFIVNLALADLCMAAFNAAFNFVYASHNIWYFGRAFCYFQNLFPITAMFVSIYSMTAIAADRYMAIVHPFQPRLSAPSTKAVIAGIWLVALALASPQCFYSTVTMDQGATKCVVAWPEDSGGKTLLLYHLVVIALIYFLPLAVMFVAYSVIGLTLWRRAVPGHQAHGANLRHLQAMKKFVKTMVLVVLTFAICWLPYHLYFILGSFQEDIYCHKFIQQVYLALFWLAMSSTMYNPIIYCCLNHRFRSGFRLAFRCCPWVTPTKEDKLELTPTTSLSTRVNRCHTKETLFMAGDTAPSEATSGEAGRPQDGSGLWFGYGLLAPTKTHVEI

[33] = Ratio of drug level in Sprague-Dawley rat brain to plasma at 0.5 mg/kg iv after 0.25 hrs; type: ADME, organism-based; design: dose 0.5 mg/kg, route intravenous; conditions: read-out: BPR
[34] = biological target: Adrenergic receptor alpha-1 (Homo sapiens) (UniProt P35348+P25100+P35368); test: Displacement of [3H]prazosin from alpha1-adrenergic receptor (unknown origin) at 10 uM relative to control; summary of the method: as §5
Salmonella typhimurium [35] = test: Mutagenic activity in Salmonella typhimurium TA98 assessed as number of reversion mutation at 3 ug/plate; type: toxicity, organism-based; conditions: salmonella enterica subsp. enterica serovar typhimurium; summary of the method: as §4

Melanocortin receptor 4 (Homo sapiens), sequence (P32245 whole entry): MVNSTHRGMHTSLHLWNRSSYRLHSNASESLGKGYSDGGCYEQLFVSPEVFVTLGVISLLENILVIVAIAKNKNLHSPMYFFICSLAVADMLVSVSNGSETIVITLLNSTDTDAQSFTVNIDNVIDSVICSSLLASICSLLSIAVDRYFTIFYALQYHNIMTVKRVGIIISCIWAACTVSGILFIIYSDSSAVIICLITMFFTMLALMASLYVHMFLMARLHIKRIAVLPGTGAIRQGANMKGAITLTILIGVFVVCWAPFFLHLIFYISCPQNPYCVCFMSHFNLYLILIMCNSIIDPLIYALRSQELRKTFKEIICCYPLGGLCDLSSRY

CN(C)CCC(c1ccc(Cl)c(Cl)c1)N1CCOCC1 (stereo not given)
inhibition [1]: 0.8%
AUC [2]: 61 ng·h/mL
bioavailability [3]: 19.4%
inhibition in vivo at 20 mg/kg (Rattus norvegicus [4]): 66%
clearance [5]: 100 mL/min/kg
inhibition [6]: 4%
concentration at 0.08 h [7]: 48.5 ng/mL
inhibition [8]: 1%
concentration at 2 h [9]: 178 ng/mL
inhibition [10]: 96.7%
Kp at 0.5 h [11]: 12.3
Activity (Salmonella typhimurium [12]): 75
AUC(0-inf) [13]: 83.7 ng·h/mL
inhibition [14]: 0.9%
inhibition (Homo sapiens [15]): 40.1%
inhibition [16]: 45.6%
inhibition [17]: 20.6%
inhibition [18]: -0.8%
inhibition (Homo sapiens [19]): -2.3%
concentration at 1 h [20]: 33.5 ng/mL
inhibition [21]: -3.8%
Activity (Salmonella typhimurium [22]): 30
inhibition [23]: 0.7%
MRT [24]: 3.05 h
Vz/F (Rattus norvegicus [25]): 8.3 L/kg
inhibition [26]: -8%
half-life [27]: 1 h
Activity (Salmonella typhimurium [28]): 93
Tmax [29]: 0.5 h
AUC [30]: 78.6 ng·h/mL
inhibition [31]: -0.5%
inhibition [32]: -7%
Kp at 0.25 h [33]: 22
inhibition [34]: 2.6%
Activity (Salmonella typhimurium [35]): 33
